This note sets out measurements from ChEMBL document CHEMBL1155198, “Non-nucleoside inhibitors of HCV polymerase NS5B. Part 4: structure-based design, synthesis, and biological evaluation of benzo[d]isothiazole-1,1-dioxides” (Bioorg Med Chem Lett, 2009).

Data set [1] concerns Hepatitis C virus. Put plainly: Ratio of EC50 for HCV GT-1a replicon over EC50 for HCV GT-1b replicon.
Data set [2] concerns Hepatitis C virus. Kind of data set: Antiviral activity against HCV1b infected in human 2209-23 cells assessed as inhibition of virus RNA replication by Renilla luciferase reporter gene assay in presence of 40% human serum. In kind it is functional, organism-based, Hepacivirus hominis. Conditions: genotype 1b. In short, it runs like this:
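Serum-shift version of the HCV subgenomic replicon (GT-1b) cell assay, with 40% human serum added to assess the effect of protein binding.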
For orientation: A reporter such as luciferase makes a cellular process visible.

Data set [3] has as its system Hepatitis C virus. Put plainly: Antiviral activity against HCV1b infected in human 2209-23 cells assessed as inhibition of virus RNA replication by Renilla luciferase reporter gene assay in presence of 5% fetal bovine serum. In kind it is functional, organism-based, Hepacivirus hominis. As to conditions: genotype 1b. The method, boiled down: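 Cell-based HCV subgenomic replicon (genotype 1b) assay run in medium containing 5% fetal bovine serum.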

The test system of data set [4] is Hepatitis C virus. Kind of data set: Selectivity ratio, EC50 for HCV1b in presence of 40% human serum to EC50 for HCV1b in presence of 5% fetal bovine serum. In kind it is functional, Hepacivirus hominis, genotype 1b.
In data set [5] the test system is Hepatitis C virus. Kind of data set: Antiviral activity against HCV1b infected in human 2209-23 cells assessed as inhibition of virus RNA replication by Renilla luciferase reporter gene assay. In kind it is functional, organism-based, Hepacivirus hominis. As to conditions: genotype 1b.
In another data set the target is Genome polyprotein (Hepatitis C virus genotype 1b (isolate Con1) (HCV), UniProt Q9WMX2). Put plainly: Inhibition of […] con1 NS5B polymerase assessed as [3H]UTP incorporation into acid insoluble RNA product.
Genome polyprotein, sequence (Q9WMX2 2420-3010 limits assumed): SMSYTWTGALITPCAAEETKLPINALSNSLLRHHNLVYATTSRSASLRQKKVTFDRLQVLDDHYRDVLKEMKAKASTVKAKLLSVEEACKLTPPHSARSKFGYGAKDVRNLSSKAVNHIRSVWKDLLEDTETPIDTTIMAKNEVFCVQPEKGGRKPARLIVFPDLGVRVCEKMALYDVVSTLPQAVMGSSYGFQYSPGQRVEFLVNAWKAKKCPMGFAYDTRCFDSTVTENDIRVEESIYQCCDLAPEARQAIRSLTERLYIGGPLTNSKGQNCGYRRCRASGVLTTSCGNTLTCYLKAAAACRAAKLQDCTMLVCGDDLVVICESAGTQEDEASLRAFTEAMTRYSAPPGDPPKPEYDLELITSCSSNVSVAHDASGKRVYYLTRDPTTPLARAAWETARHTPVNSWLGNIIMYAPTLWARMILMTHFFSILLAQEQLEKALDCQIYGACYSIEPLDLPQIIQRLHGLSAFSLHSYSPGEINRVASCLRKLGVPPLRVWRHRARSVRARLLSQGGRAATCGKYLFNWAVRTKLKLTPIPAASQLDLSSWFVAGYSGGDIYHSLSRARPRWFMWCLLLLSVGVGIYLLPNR
Data set [6] is described as follows: AUC in rat at 2 mg/kg, iv and 5 mg/kg, po. The format is ADME, organism-based. Conditions: plasma. In short, it runs like this: (§1)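 Single-dose PK in rats or cynomolgus monkeys; intravenous dose 2 mg/Kg, oral dose 5 mg/Kg; parameters reported as means.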
Data set [7] can be described thus: Half life in rat at 2 mg/kg, iv and 5 mg/kg, po. In kind it is ADME, organism-based. Conditions: in vivo. In short, it runs like this: as §1
Data set [8] can be described thus: Metabolic stability in rat liver microsomes. In kind it is ADME, Microsome. Conditions: read-out: Stability.
Data set [9] can be described thus: Oral bioavailability in rat at 5 mg/kg. The format is ADME, organism-based. Conditions: in vivo. The method, boiled down:
as §1

Data set [10] can be described thus: Clearance in rat at 2 mg/kg, iv and 5 mg/kg, po. In kind it is ADME, organism-based. As to conditions: in vivo. In short, it runs like this:
as §1

Another data set concerns Caco-2. Put plainly: Efflux ratio of permeability from basolateral to apical over apical to basolateral side in human Caco-2 cells after 21 days. Conditions: caco-2, 504 h. (Passage across Caco-2 layers is used to estimate intestinal permeability.)
A short description of data set [11]: Oral bioavailability in cynomolgus monkey at 5 mg/kg. The format is ADME, organism-based, Macaca fascicularis. Conditions: in vivo. The method, boiled down: as §1
The nature of data set [12]: Metabolic stability in cynomolgus monkey liver microsomes. The format is ADME, Macaca fascicularis, Microsome. As to conditions: read-out: Stability.
A short description of data set [13]: AUC in cynomolgus monkey at 2 mg/kg, iv and 5 mg/kg, po. Conditions: plasma. In kind it is ADME, organism-based, Macaca fascicularis. In short, it runs like this: as §1
The nature of data set [14]: Clearance in cynomolgus monkey at 2 mg/kg, iv and 5 mg/kg, po. The format is ADME, organism-based, Macaca fascicularis. Conditions: in vivo. The method, boiled down:
as §1

A short description of data set [15]: Half life in cynomolgus monkey at 2 mg/kg, iv and 5 mg/kg, po. The format is ADME, organism-based, Macaca fascicularis. Conditions: in vivo. The method, boiled down:
as §1

The structures appear in SMILES notation.

For orientation: EC50 means the midpoint of the concentration-response curve. For `CC(C)(C)[C@H]1C(O)=C(C2=NS(=O)(=O)c3c(CNS(C)(=O)=O)cccc32)C(=O)N1Cc1ccc(F)cc1`, in the data set on Hepatitis C virus [1], the Ratio EC50 was determined as 2. The EC50 in the data set with Hepatitis C virus [2] was 3730 nM; in the data set with Hepatitis C virus [3], 100 nM. In the data set on Hepatitis C virus [4], the “Ratio IC50” value turned out to be 37.3.

What is called IC50 is the concentration that gives 50% inhibition. As to `CC(C)(C)[C@H]1C(O)=C(C2=NS(=O)(=O)c3c(NS(C)(=O)=O)cccc32)C(=O)N1Cc1ccc(F)cc1`, in the data set on Hepatitis C virus [5], the EC50 worked out at 4.92 µM. For the same compound, on Genome polyprotein, the IC50 amounted to 5 nM.

For `CC(C)(C)[C@H]1C(O)=C(C2=NS(=O)(=O)c3c(CN4CCCCS4(=O)=O)cccc32)C(=O)N1Cc1ccc(F)cc1`, the EC50 is 4660 nM in the data set on Hepatitis C virus [2] and 202 nM with Hepatitis C virus [3]. Also, the IC50 on Genome polyprotein is 12 nM. The “Ratio IC50” value in the data set with Hepatitis C virus [4] is 23.1.

With `CC(C)(C)[C@H]1C(O)=C(C2=NS(=O)(=O)c3c(OCS(N)(=O)=O)cccc32)C(=O)N1Cc1ccc(F)cc1`, the EC50 with Hepatitis C virus [2] was found to be 2900 nM; in the data set with Hepatitis C virus [3], 228 nM. The IC50 at Genome polyprotein was found to be 6 nM. Besides, in the data set on Hepatitis C virus [4], the “Ratio IC50” value is 12.7.

For orientation: AUC means the area under the concentration-time curve, a measure of exposure. What is called half-life is the time needed for the level to fall by half in the phase considered. Broadly, the bioavailability is dose-corrected exposure relative to a reference, in per cent. For the compound `Cc1cc(CN2C(=O)C(C3=NS(=O)(=O)c4c(CN(C)S(C)(=O)=O)cccc43)=C(O)[C@@H]2C(C)(C)C)ccc1F`, the Ratio EC50 in the data set on Hepatitis C virus [1] was 2. Also, the EC50 with Hepatitis C virus [2] worked out at 1070 nM; in the data set on Hepatitis C virus [3], 129 nM. In addition, the AUC in [6] came to 582 ng·h/mL. The same compound had a half-life in data set [7] of 202 min. Besides, the microsomal CLint in [8] was 939 µL/min/mg. This compound had a bioavailability in data set [9] of 24%. Besides, the IC50 at Genome polyprotein worked out at 5 nM. Further, the clearance in data set [10] came out at 34.4 mL/min/kg. Further, the Ratio in the data set on Caco-2 is reported as 4.3. Also, in the data set on Hepatitis C virus [4], the “Ratio IC50” value worked out at 8.27.

Consider `Cc1cc(CN2C(=O)C(C3=NS(=O)(=O)c4c(CNS(C)(=O)=O)cccc43)=C(O)[C@@H]2C(C)(C)C)ccc1F`, for which the Ratio EC50 with Hepatitis C virus [1] came to 2. For the same compound, the bioavailability in [11] was found to be 11%; in data set [9] it was 17%. Moreover, the EC50 in the data set with Hepatitis C virus [2] was 2570 nM; with Hepatitis C virus [3], 82 nM. In addition, the AUC was 2750 ng·h/mL in data set [6] and 1230 ng·h/mL in data set [13]. In addition, the figures for the half-life in data set [7] and in data set [15] were 251 min and 105 min, respectively. Besides, the microsomal CLint in data set [12] is 23 µL/min/mg; in data set [8], 431 µL/min/mg. Also, the results for the clearance in data set [14] and in data set [10] were 10 mL/min/kg and 8.4 mL/min/kg, respectively. The IC50 at Genome polyprotein was 4 nM. The Ratio in the data set on Caco-2 is given as 31. Further, the “Ratio IC50” value with Hepatitis C virus [4] was 31.3.

As to `CN(Cc1cccc2c1S(=O)(=O)N=C2C1=C(O)[C@H](C(C)(C)C)N(Cc2ccc(F)c(Cl)c2)C1=O)S(C)(=O)=O`, the EC50 in the data set with Hepatitis C virus [2] was 3040 nM; in the data set with Hepatitis C virus [3] it was 108 nM. In addition, the IC50 on Genome polyprotein amounted to 10 nM. For the same compound, the “Ratio IC50” value in the data set with Hepatitis C virus [4] was found to be 28.1.

Take `CC(C)(C)[C@H]1C(O)=C(C2=NS(=O)(=O)c3c(CCS(C)(=O)=O)cccc32)C(=O)N1Cc1ccc(F)cc1`: the EC50 with Hepatitis C virus [2] was 4800 nM; with Hepatitis C virus [3] it was 282 nM. For the same compound, the IC50 at Genome polyprotein worked out at 4 nM. Besides, the “Ratio IC50” value in the data set on Hepatitis C virus [4] is 17.

As to `CC(C)(C)[C@H]1C(O)=C(C2=NS(=O)(=O)c3cc(CNS(C)(=O)=O)ccc32)C(=O)N1Cc1ccc(F)cc1`, in the data set on Hepatitis C virus [5], the EC50 came to 3.84 µM. Also, the IC50 on Genome polyprotein stood at 43 nM.

As for `CC(C)(C)[C@H]1C(O)=C(C2=NS(=O)(=O)c3c(CNS(N)(=O)=O)cccc32)C(=O)N1Cc1ccc(F)cc1`, the values for the EC50 in the data set on Hepatitis C virus [2] and in the data set with Hepatitis C virus [3] were 1300 nM and 105 nM, respectively. The IC50 at Genome polyprotein worked out at 3 nM. For the same compound, the “Ratio IC50” value with Hepatitis C virus [4] is given as 12.4.

Consider `CC(C)(C)[C@H]1C(O)=C(C2=NS(=O)(=O)c3c(OCS(C)(=O)=O)cccc32)C(=O)N1Cc1ccc(F)cc1`, for which the EC50 was 4660 nM in the data set on Hepatitis C virus [2] and 235 nM in the data set on Hepatitis C virus [3]. Further, the IC50 at Genome polyprotein is 9 nM. For the same compound, in the data set on Hepatitis C virus [4], the “Ratio IC50” value turned out to be 19.8.

Consider `CN(Cc1cccc2c1S(=O)(=O)N=C2C1=C(O)[C@H](C(C)(C)C)N(Cc2ccc(F)cc2)C1=O)S(N)(=O)=O`, for which the EC50 with Hepatitis C virus [2] worked out at 1270 nM; in the data set on Hepatitis C virus [3] it was 272 nM. Also, the IC50 at Genome polyprotein came to 1 nM. The “Ratio IC50” value with Hepatitis C virus [4] came out at 5.9.

In the case of `Cc1cc(CN2C(=O)C(C3=NS(=O)(=O)c4c(CNS(N)(=O)=O)cccc43)=C(O)[C@@H]2C(C)(C)C)ccc1F`, in the data set on Hepatitis C virus [1], the Ratio EC50 stood at 2. Besides, the values for the half-maximal effective concentration (EC50) in the data set with Hepatitis C virus [2] and in the data set with Hepatitis C virus [3] were 1170 nM and 76 nM, respectively. In addition, the AUC in data set [6] is 102 ng·h/mL. Further, in [7], the half-life was 282 min. Besides, the microsomal CLint in data set [8] amounted to 239 µL/min/mg. The compound further returned a bioavailability in data set [9] of 8.2%. In addition, the IC50 at Genome polyprotein was found to be 3 nM. Besides, in [10], the clearance came to 48 mL/min/kg. Moreover, the Ratio in the data set with Caco-2 was determined as 6.7. Moreover, in the data set with Hepatitis C virus [4], the “Ratio IC50” value is on record as 15.3.
